A selection: hits, their analogues and other compounds. The true share with any hit is near 2.5%.
E-sel inducer: E-selectin induction on HUVECs | AID 686992 | 0.37% of 260,000 active | HUVEC E-selectin immunofluorescence imaging; normalized: neutral wells 0, TNF-alpha wells 100 | P16581 | activation, % at 7.58 µM;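 active = mean E-selectin-positive cell signal at least 10% of the positive control, reached in at least 60% of replicates, without over 20% cell loss; inconclusive = no rule given, readout overlaps actives, possibly toxicity-flagged; inactive = the rest, including those meeting only one limit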
Target sequence (P16581 whole entry, looked up): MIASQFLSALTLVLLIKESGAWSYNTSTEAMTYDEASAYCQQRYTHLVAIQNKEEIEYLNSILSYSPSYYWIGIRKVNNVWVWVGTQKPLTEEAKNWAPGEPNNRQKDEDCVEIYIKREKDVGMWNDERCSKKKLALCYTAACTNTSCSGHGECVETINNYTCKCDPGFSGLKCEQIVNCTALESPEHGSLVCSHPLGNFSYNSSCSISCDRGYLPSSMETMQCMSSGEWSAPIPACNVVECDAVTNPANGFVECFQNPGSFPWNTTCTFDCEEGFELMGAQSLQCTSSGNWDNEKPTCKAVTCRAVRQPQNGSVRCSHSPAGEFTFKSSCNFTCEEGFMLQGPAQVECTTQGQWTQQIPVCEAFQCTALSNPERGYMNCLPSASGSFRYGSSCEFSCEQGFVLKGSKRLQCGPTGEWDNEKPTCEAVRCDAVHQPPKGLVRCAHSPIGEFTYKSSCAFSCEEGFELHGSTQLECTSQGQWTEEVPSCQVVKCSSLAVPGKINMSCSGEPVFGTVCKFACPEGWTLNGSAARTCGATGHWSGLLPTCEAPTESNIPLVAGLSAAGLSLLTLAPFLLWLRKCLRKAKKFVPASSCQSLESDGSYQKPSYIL
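Read-out: % PE-positive cells | Test system: HUVEC | Doses: One compound dose added by pin transfer | Buffer or medium: EGM-2 over gelatin coat | Signal: Immunofluorescence imaging | Benchmarks: TNF-alpha, DMSO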
FGF22 binding: shifts melting point of recombinant human FGF22 | Q9HCT0 | recombinant FGF22 thermal shift, SYPRO orange fluorescence; percent of sucrose octasulfate shift, DMSO zero | activity (Tm shift, normalised), % at 9.99 µM | 1.5% of 340,000 active | AID 651658;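 active = mean Tm shift, scaled 0 neutral to 100 positive control, at about 1.3% or above, every replicate too, limit read from the data; inconclusive = no clear call, values can overlap the other calls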
SIRT5 block: sirtuin-5 (human) deacylase inhibition | Q9NXA8 | AID 652115 | inhibition, % at 15 µM | 1.1% of 330,000 active | Purified SirT5, succinyl-peptide AMC, trypsin-coupled fluorescence; in the data active = inhibition above about 15%; inconclusive = no clear call, values can overlap the other calls
miR-122 sensor: inhibitors of miR-122 in Huh7 cells; Huh7 miR-122 Renilla luciferase sensor, 48 h; neutral wells = 0, positive control = 100; activation (reporter increase), % at 12.5 µM; 0.3% of 340,000 active; AID 602342;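 active = mean replicate activation score at least 90 and every replicate individually at or above 90; inconclusive = only one of the two criteria met; inactive = neither criterion met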;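 note: higher luciferase means less miR-122 activity so hits act as miR-122 inhibitors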
S100A4 MyoIIA: blocks human S100A4 binding to myosin IIA peptide; S100A4/TAMRA-MyoIIA peptide fluorescence polarization; inhibition, % at 10.7 µM; 0.14% of 360,000 active;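 active = mean inhibition of at least 70% across replicates, with every replicate also reaching that level; inconclusive = mean inhibition reaches 70% but some replicates fall short; inactive = mean inhibition below 70%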
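Test system – S100A4 monomer (human) · Compound – single-point compound testing · Schedule – 5 min incubation before reading · Probe or stimulus – TAMRA-labelled myosin IIA heavy-chain peptide probe, 5 nM · Benchmarks – neutral control DMSO, positive control TFP · Medium – Calcium-containing HEPES buffer, pH 7.2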
* marks the source's active call; other numbers are inactive results; u = inconclusive; x = no result shown; ! = not active in a repeat; [ ] = dose if it differs, or a comment.

SMILES	E-sel inducer	FGF22 binding	SIRT5 block	miR-122 sensor	S100A4 MyoIIA
CCOc1[nH]n(-c2ccccc2)c(=O)c1C=NCC(=O)OC	x	43*	1	-1	-12
CO[C@H]1CN(C)C(=O)c2ccc(NC(=O)C3CC3)cc2OC[C@H](C)N(C(=O)CN(C)C)C[C@@H]1C	0	0	-1	x	29
N#Cc1cccc(-c2ccc([C@@H]3[C@H](CO)N4CCCCN(C(=O)Nc5ccccc5)C[C@@H]34)cc2)c1	0	0	-2	4[16.7 µM]	-16
CC(=O)N1c2ccc(S(=O)(=O)NCCC(=O)NC3CCC(C)CC3)cc2CC1C (stereo not given)	x	0	44*	0	20
Cc1ccc(S(=O)(=O)NC2=NCCCCC2)cc1	0	43*	-4	-15	2
C#CCOCCOCCOCCNc1nc(N2CCN(C(=O)[C@H](CO)n3cc([C@@H](N)C(C)C)nn3)CC2)nc(N2CCN(C(=O)[C@H](CCCCN)n3cc([C@@H](N)[C@H](C)CC)nn3)CC2)n1	0	43*	-5	-2	0
C[C@H](CO)N1C[C@H](C)[C@H](CN(C)C(=O)Cc2cccnc2)Oc2ncc(C#Cc3ccccc3F)cc2C1=O	0	0	-3	x	2
CCOc1ccc(NC(=O)Nc2cccc(C(=O)O)c2)cc1	x	0	0	-4	-2
CC1CN(S(=O)(=O)c2ccc(F)cc2)C(C)N1C(=O)N1CCOCC1 (stereo not given)	26*	0	-1	0	-1
O=C(NCc1ccc(F)cc1)C1CCCN(S(=O)(=O)c2ccc(-n3cnnn3)cc2)C1 (stereo not given)	x	0	0	x	8
O=C(N[C@H]1CC[C@H](CCn2cc(C3(O)CCCC3)nn2)O[C@@H]1CO)C1CCOCC1	0	0	-1	x	0
CCC(C(=O)Nc1ccc(N2CCOCC2)c(S(=O)(=O)Nc2ccccc2OC)c1)c1ccccc1 (stereo not given)	0	0	-6	121*	9
CSc1cccc(CN2CCN(Cc3ccc(F)c(F)c3)C(CCO)C2)c1 (stereo not given)	x	0	16*	2	0
Cc1ccccc1S(=O)(=O)N1CC(=O)N2[C@H](CO)[C@@H](c3ccc(C#CC4CC4)cc3)[C@@H]2C1	0	x	2	x	7
COC(=O)C1=C(C)N(C)C(=S)NC1c1ccc(Cl)cc1 (stereo not given)	x	44*	3	x	-16
COC(=O)c1ccc2c(=O)n(CC3CCCO3)c(SCC(=O)Nc3ccccc3OC)nc2c1 (stereo not given)	2	x	x	190*	x
CCCNC(=O)Nc1ccc2c(c1)OC[C@H](C)N(C(=O)C1CCCCC1)C[C@H](C)[C@@H](OC)CN(C)C2=O	0	0	2	x	5
C[C@@H]1CCCCO[C@@H](CN(C)Cc2ccc(C(F)(F)F)cc2)[C@H](C)CN([C@H](C)CO)C(=O)c2cc(NS(=O)(=O)c3ccc(Cl)cc3)ccc2O1	0	0	16*	-15[16.7 µM]	6
C[C@H](CO)N1C[C@H](C)[C@@H](CN(C)Cc2ccc(Oc3ccccc3)cc2)Oc2ccc(NS(=O)(=O)c3ccc(Cl)cc3)cc2CC1=O	0	0	19*	1[16.7 µM]	-42
O=C(C[C@H]1CC[C@@H]2[C@H](COC[C@H](O)CN2Cc2ccccc2F)O1)N[C@H]1CCN(Cc2ccccc2)C1	0	0	-5	1[16.7 µM]	-32
C[C@@H]1CN([C@H](C)CO)C(=O)c2cc(NS(=O)(=O)c3cccs3)ccc2O[C@@H](C)CCCCO[C@H]1CN(C)Cc1ccc(C(=O)O)cc1	0	0	8	x	5
C[C@@H]1CCCCO[C@@H](CN(C)S(=O)(=O)c2ccc(F)cc2)[C@@H](C)CN([C@@H](C)CO)C(=O)c2cc(NS(=O)(=O)c3ccccc3)ccc2O1	0	0	16*	3[16.7 µM]	0
CO[C@@H](CN(C)C(=O)c1ccc2c(c1)OCO2)[C@@H](C)CN([C@@H](C)CO)S(=O)(=O)c1ccccc1	0	0	-2	x	-37
COc1cccc(NC(=O)CCNS(=O)(=O)c2cccc3nsnc23)c1	x	44*	2	x	0
CNC[C@H]1Oc2ncc(-c3ccccc3F)cc2C(=O)N([C@@H](C)CO)C[C@H]1C	1	x	x	-6[16.7 µM]	x
SMILES	E-sel inducer	FGF22 binding	SIRT5 block	miR-122 sensor	S100A4 MyoIIA
CCOC(=O)C1CCCN(C(=O)/C=C/c2ccc(Cl)cc2)C1 (stereo not given)	-2	0	-1	x	-1
CC1=NC(C)(C)Cc2c(C)cccc21	72*	0	0	0	2
CO[C@H]1CC[C@H]2CCOc3c(C#N)cccc3C(=O)N(C)C[C@H](c3ccccc3)CC(=O)N(C)C[C@H]1O2	0	0	9	x	121*
N=c1c2ccccc2nnn1-c1ccccc1[N+](=O)[O-]	0	0	-4	161*	-1
CC1CCCN(C(=S)SCC(=O)c2cc(Br)cc(Br)c2O)C1 (stereo not given)	0	x	2	x	-33
COc1ccc(S(=O)(=O)Nc2ccc3c(c2)C(=O)N([C@H](C)CO)C[C@@H](C)[C@@H](CN(C)S(=O)(=O)c2ccccc2)OCCCC[C@@H](C)O3)cc1	0	-1	24*	x	1
C[C@H](CO)N1C[C@H](C)[C@H](CN(C)Cc2ccc(Oc3ccccc3)cc2)Oc2ccc(NC(=O)NC3CCCCC3)cc2CC1=O	1	0	1	6[16.7 µM]	-5
O=C(CCc1ccccc1)Nc1nncs1	x	x	x	-1	x
Nc1cc([N+](=O)[O-])ccc1O	0	0	5	x	7
C[C@@H]1CN([C@H](C)CO)C(=O)Cc2cc(NC(=O)Nc3ccc4c(c3)OCO4)ccc2O[C@@H]1CN(C)C(=O)Nc1cccc2ccccc12	0	-1	1	129*[16.7 µM]	3
Cc1ccc(CN2CC(=O)N3[C@H](C2)[C@H](c2ccc(-c4ccccc4F)cc2)[C@@H]3CO)cc1	0	x	-4	x	-61
CC1CCN(C(=O)CN(c2ccc3c(c2)OCCO3)S(=O)(=O)c2ccccc2)CC1	x	0	0	104*	-1
O=C1C2C3C=CC(C3)C2S(=O)(=O)C2C3C=CC(C3)C12 (stereo not given)	1	43*	x	-7	1
CCOc1cc(NC(=S)NCC2CCCO2)c(OCC)cc1NC(=O)C1CC1 (stereo not given)	4	43*	-1	x	3
COC(=O)C1=CN(Cc2ccc(OC)c(OC)c2)C=C(C(=O)OC)C1c1ccc(O)cc1	x	0	-15	x	-3
O=C(CN1C(=O)C2C3C=CC(C4CC34)C2C1=O)Nc1cnc2ccccc2c1 (stereo not given)	x	44*	2	x	-4
C[C@@H]1CN([C@H](C)CO)S(=O)(=O)c2ccc(C#Cc3ccccc3F)cc2O[C@H]1CN(C)C(=O)c1ccc2c(c1)OCO2	0	0	36*!	34	-3

From PubChem BioAssay
